Experimental data as given in ChEMBL document CHEMBL4316619 (Bioorg Med Chem Lett, 2019).
Calls of active or inactive are those of the source. The calls are words filed in the database; no cut-off is given here.

Key:
Influenza A virus H3N2 = assay: Antiviral activity against Influenza A virus (A/Brisbane/10/2007(H3N2)) infected in MDCK cells assessed as reduction in virus-induced cytopathic effect measured on day 5 by Celltiter-Glo luminescence assay; assay type: functional, organism-based; conditions: 120 h
In short: (§1)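 MDCK cells were infected with seasonal influenza A strains through NIAID resources and scored for protection from virus-induced cell death. Compounds were tested at four concentrations (0.8, 4, 20, 100 μM). EC50/EC90 (reduction of viral cell death) and CC50 (reduction of cell viability) were derived in μM, and SI50 = CC50/EC50.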

[1] = AUC (infinity) in C57BL/6 mouse liver at 30 mg/kg, ip; assay type: ADME, organism-based; set-up: dose 30 mg/kg, time infinity, route intraperitoneal
In short: (§2)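 Male C57BL/6 mice received a single intraperitoneal dose of 30 mg/kg (N=3). Compound concentrations were followed over time in plasma, liver and lung. Tmax, Cmax, terminal t1/2, AUClast and AUCINF were derived from the mean concentration-time profiles.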

[2] = Tmax in C57BL/6 mouse lung at 30 mg/kg, ip; assay type: ADME, organism-based
In short: (§3)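 Male C57BL/6 mice, single intraperitoneal 30 mg/kg dose, N=3. Plasma, liver and lung concentrations followed over time to give concentration-time profiles, from which Tmax, Cmax, terminal t1/2, AUClast and AUCINF were derived.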

[3] = Drug level in C57BL/6 mouse plasma at 30 mg/kg, ip measured at 2 hrs; assay type: ADME, organism-based; in short: as §3
[4] = Apparent permeability across basolateral to apical side in human Caco2 cells measured after 2 hrs in presence of 3% BSA; assay type: ADME, cell-based; conditions: caco-2, 2 h
In short: (§4)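 Permeability was measured across Caco-2 monolayers in both directions, apical to basolateral and basolateral to apical. […] Runs were done with and without 3% BSA, and mass recovery (%) was reported for each direction. Efflux ratio = Papp B→A / Papp A→B.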

[5] = Drug level in C57BL/6 mouse lung at 30 mg/kg, ip measured at 0.5 hrs; assay type: ADME, organism-based; conditions: in vivo; in short: as §2
[6] = Apparent permeability across basolateral to apical side in human Caco2 cells measured after 2 hrs; assay type: ADME, cell-based; conditions: caco-2, 2 h; in short: as §4
Influenza A virus [7] = assay: Antiviral activity against Influenza A virus A/PR/8/34 (H1N1) infected in MDCK cells assessed as 3-log reduction in virus titer measured after 48 hrs by hemagglutination assay; assay type: functional, A/Puerto Rico/8/1934(H1N1)
In short: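 MDCK cells were infected with A/PR/8/34 (H1N1) at MOI 0.1 and incubated with compound for 48 h. Supernatant virus was then quantified by hemagglutination assay and standard TCID50 analysis. The single-concentration screen used 10 μM and reports fold reduction in titer. Dose-response runs used triplicate cultures, with percent titer decrease back-calculated from TCID50.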

[8] = Drug level in C57BL/6 mouse liver at 30 mg/kg, ip measured at 48 hrs; assay type: ADME, organism-based; conditions: in vivo; in short: as §2
[9] = Terminal half life in C57BL/6 mouse liver at 30 mg/kg, ip; assay type: ADME, organism-based; conditions: read-out: beta t1/2 (converted); in short: as §3
[10] = Drug level in C57BL/6 mouse lung at 30 mg/kg, ip measured at 48 hrs; assay type: ADME, organism-based; conditions: in vivo; in short: as §2
[11] = AUClast in C57BL/6 mouse plasma at 30 mg/kg, ip; assay type: ADME, organism-based; set-up: dose 30 mg/kg, route intraperitoneal, time 0 - last; in short: as §2
[12] = Toxicity in C57BL/6 mouse assessed as effect on lungs at 30 mg/kg, ip; assay type: organism-based; conditions: in vivo
[13] = Drug level in C57BL/6 mouse lung at 30 mg/kg, ip measured at 4 hrs; assay type: ADME, organism-based; conditions: in vivo; in short: as §2
[14] = Drug level in C57BL/6 mouse lung at 30 mg/kg, ip measured at 1 hrs; assay type: ADME, organism-based; conditions: in vivo; in short: as §2
[15] = Drug level in C57BL/6 mouse plasma at 30 mg/kg, ip measured at 8 hrs; assay type: ADME, organism-based; in short: as §3
Influenza A virus [16] = assay: Effect on NS1 protein expression in Influenza A virus A/PR/8/34 (H1N1) infected in MDCK cells at 20 uM by Western blot analysis; assay type: functional, organism-based; conditions: A/Puerto Rico/8/1934(H1N1)
In short: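 MDCK cells, uninfected or infected with A/PR/8/34, treated with DMSO or compound at 20 μM. NS1 protein detected by Western blot, with α-tubulin as loading control.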

[17] = Tmax in C57BL/6 mouse plasma at 30 mg/kg, ip; assay type: ADME, organism-based; conditions: mouse, in vivo; in short: as §3
[18] = Drug level in C57BL/6 mouse plasma at 30 mg/kg, ip measured at 1 hrs; assay type: ADME, organism-based; in short: as §3
[19] = Drug level in C57BL/6 mouse liver at 30 mg/kg, ip measured at 24 hrs; assay type: ADME, organism-based; conditions: in vivo; in short: as §2
[20] = Cmax in C57BL/6 mouse liver at 30 mg/kg, ip; assay type: ADME, organism-based; set-up: dose 30 mg/kg, route intraperitoneal; in short: as §2
[21] = Toxicity in C57BL/6 mouse assessed as effect on liver at 30 mg/kg, ip; assay type: organism-based; conditions: in vivo
[22] = Stability of the compound in mouse liver microsomes assessed as parent compound remaining measured after 15 mins; assay type: ADME, Microsome; conditions: read-out: Stability
In short: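 Mouse liver microsomes; percent parent compound remaining measured at 0, 15 and 30 min.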

[23] = biological target: Non-structural protein 1 (Influenza A virus (strain A/Puerto Rico/8/1934 H1N1)) (UniProt P03496); assay: Inhibition of NS1 in Influenza A virus A/PR/8/34 (H1N1) infected in MDCK cells assessed as restoration of protein-induced reduction in IFN-beta mRNA expression at 20 uM measured after 6 hrs by RT-PCR analysis; assay type: cell-based; conditions: Influenza A virus (A/Puerto Rico/8/1934(H1N1))
In short: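 MDCK cells infected with A/PR/8/34 at MOI 2 and incubated 6 h with compound at 20 μM. Cells harvested; IFN-β and β-actin mRNA detected by RT-PCR. Poly(I:C) lane serves as positive control for IFN-β induction.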

[24] = Apparent permeability across basolateral to apical side in human Caco2 cells assessed as drug recovery; assay type: ADME, cell-based; conditions: caco-2; in short: as §4
[25] = Toxicity in C57BL/6 mouse assessed as adverse effect at 30 mg/kg, ip; assay type: organism-based; conditions: in vivo
[26] = Terminal half life in C57BL/6 mouse plasma at 30 mg/kg, ip; assay type: ADME, organism-based; conditions: mouse, in vivo; in short: as §3
[27] = Drug level in C57BL/6 mouse lung at 30 mg/kg, ip measured at 12 hrs; assay type: ADME, organism-based; conditions: in vivo; in short: as §2
[28] = Drug level in C57BL/6 mouse liver at 30 mg/kg, ip measured at 0.083 hrs; assay type: ADME, organism-based; conditions: in vivo; in short: as §2
[29] = AUClast in C57BL/6 mouse liver at 30 mg/kg, ip; assay type: ADME, organism-based; set-up: dose 30 mg/kg, time 0 - last, route intraperitoneal; in short: as §2
[30] = Drug level in C57BL/6 mouse plasma at 30 mg/kg, ip measured at 24 hrs; assay type: ADME, organism-based; in short: as §3
[31] = Drug level in C57BL/6 mouse plasma at 30 mg/kg, ip measured at 0.25 hrs; assay type: ADME, organism-based; in short: as §3
Saccharomyces cerevisiae = assay: Effect on growth of Yeast 9526-6-2 harboring pYES at 50 uM measured up to 60 hrs; assay type: organism-based; conditions: in vivo
In short: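 Control yeast carrying empty pYES and NS1-expressing NS1-pYES strain grown with DMSO or compound at 50 μM. Growth measured as OD600 at 22, 42 and 60 h.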

[32] = Apparent permeability across basolateral to apical side in human Caco2 cells assessed as drug recovery in presence of 3% BSA; assay type: ADME, cell-based; conditions: caco-2; in short: as §4
[33] = Cytotoxicity against MDCK cells assessed as reduction in cell viability measured on day 5 by Celltiter-Glo luminescence assay; assay type: cell-based, Canis lupus familiaris; conditions: dog, MDCK cells; in short: as §1
[34] = Drug level in C57BL/6 mouse lung at 30 mg/kg, ip measured at 24 hrs; assay type: ADME, organism-based; conditions: in vivo; in short: as §2

Sequence of Non-structural protein 1 (Influenza A virus (strain A/Puerto Rico/8/1934 H1N1)) (P03496 whole entry): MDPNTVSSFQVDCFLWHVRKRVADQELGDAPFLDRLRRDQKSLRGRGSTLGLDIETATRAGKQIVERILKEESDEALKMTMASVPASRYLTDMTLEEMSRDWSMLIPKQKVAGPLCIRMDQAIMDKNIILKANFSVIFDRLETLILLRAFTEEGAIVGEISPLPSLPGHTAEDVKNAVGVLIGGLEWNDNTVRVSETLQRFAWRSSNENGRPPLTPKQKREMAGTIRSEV

COc1cc(-c2ccnc3c2c(C)nn3-c2ccc(C(F)(F)F)cc2)ccc1O
EC50 (Influenza A virus H3N2): 17 µM
EC90 (Influenza A virus H3N2): > 50 µM
AUC(0-inf) [1]: 80300 ng·h/mL
Tmax [2]: 0.25 h
concentration at 2 h [3]: 2530 nM
Papp [4]: 0.27 ×10⁻⁶ cm/s
Drug uptake [5]: 36057 nmol/kg
Papp [6]: 0.23 ×10⁻⁶ cm/s
TCID50 (Influenza A virus [7]): 1.6 µM
Drug uptake [8]: 23 nmol/kg
half-life [9]: 4.7 h
Drug uptake [10]: 15 nmol/kg
AUC(0-t) [11]: 7660 ng·h/mL
Activity [12]: Non-Toxic
Drug uptake [13]: 11477 nmol/kg
Drug uptake [14]: 26592 nmol/kg
concentration at 8 h [15]: 555 nM
Activity (Influenza A virus [16]): inactive
Tmax [17]: 0.25 h
concentration at 1 h [18]: 5120 nM
Drug uptake [19]: 224 nmol/kg
Cmax [20]: 49600 ng/mL
Activity [21]: Non-Toxic
remaining at 0.25 h [22]: 66%
inhibition [23]: Active
Drug recovery [24]: 9%
Activity [25]: Non-Toxic
beta t1/2 [26]: 4.6 h
Drug uptake [27]: 1741 nmol/kg
Drug uptake [28]: 114014 nmol/kg
AUC(0-t) [29]: 80200 ng·h/mL
concentration at 24 h [30]: 20 nM
concentration at 0.25 h [31]: 6100 nM
Activity (Saccharomyces cerevisiae): Non-Toxic
Drug recovery [32]: 81%
CC50 at 5 day [33]: 19.8 to 27.8 µM
Drug uptake [34]: 168 nmol/kg
